Measurements pooled from the literature.
Protocols differ between the studies behind these lines.

Nc1ncc(-c2cnn(C3CCNCC3)c2)cc1-c1nnc(CC2CC2)o1  IC50 (U-937; cell growth or viability; trypan blue; 72 h): 380 nM
O=C1CCCCC1C1C2C=CC=CC1C(CCCCOC1CCCCO1)=C2 (stereo not shown)  IC50 (U-937; cell growth or viability; flow cytometry): 143 nM
Oc1ccc(Nc2nc(-c3ccc(Cl)cc3)cs2)cc1  IC50 (UACC-903; cell growth or viability; MTS; 72 h): 33600 nM
CCc1c2c(nc3ccc(OC(=O)N4CCC(N5CCCCC5)CC4)cc13)-c1cc3c(c(=O)n1C2)COC(=O)[C@]3(O)CC  IC50 (HCCLM3; cell growth or viability; MTT; 72 h): 33400 nM
O=C(Oc1ccc2c(=O)c(-c3ccccc3Cl)c(C(F)(F)F)oc2c1)c1cccs1  IC50 (human Neutrophil; cell migration; inhibitor): 80 nM
O=C1CCCCC1C1C2C=CC=CC1/C(=C/Cc1ccccc1)C2 (stereo not shown)  IC50 (U-937; cell growth or viability; flow cytometry): 59 nM
Oc1ccc(/C=C/c2cc(O)cc(O)c2)cc1  IC50 (J774; cell growth or viability; resazurin; 48 h): 162000 nM
COC(=O)CCC1=CC2C=CC=CC1C2C1CCCCC1=O (stereo not shown)  IC50 (U-937; cell growth or viability; flow cytometry): 171 nM
COc1ccccc1-c1c(C)oc2cc(OC(=O)c3cccs3)ccc2c1=O  IC50 (human Neutrophil; cell migration; inhibitor): 320 nM
Cc1cc(=O)oc2ccc(-c3cc(-c4ccc(Cl)cc4)nc(N)n3)c(O)c12  IC50 (KB; cell growth or viability; MTT; 72 h): 25.6 µg/mL
CC(C)C[C@H](NC(=O)[C@H](Cc1ccccc1)NC(=O)c1cnccn1)B(O)O  IC50 (NCI-H1703; cell growth or viability; ATP luminescence): 12 nM
COc1ccccc1-c1c(C(F)(F)F)oc2cc(OC(=O)c3ccccc3)ccc2c1=O  IC50 (human Neutrophil; cell migration; inhibitor): 120 nM
COc1cc(O)c(CC=C(C)C)c(O)c1C(=O)/C=C/c1ccc(O)cc1  IC50 (J774; cell growth or viability; resazurin; 48 h): 60800 nM
Cc1cc(=O)oc2ccc(-c3cc(-c4ccc(Br)cc4)nc(N)n3)c(O)c12  IC50 (KB; cell growth or viability; MTT; 72 h): > 128 µg/mL
COc1ccc(C=CC(=O)c2ccc(Cl)cc2Cl)cc1OC  IC50 (J774; cell growth or viability; MTT; 24 h): 6.25 µg/mL
COc1ccccc1-c1c(C(F)(F)F)oc2cc(OC(=O)c3ccco3)ccc2c1=O  IC50 (human Neutrophil; cell migration; inhibitor): 180 nM
O=C(N/N=C/c1c(O)ccc2ccccc12)c1cc(-c2ccc3ccccc3c2)n[nH]1  IC50 (UACC-903; cell growth or viability; MTS; 24 h): 19500 nM
COc1ccccc1-c1c(C)oc2cc(OC(=O)c3ccco3)ccc2c1=O  IC50 (human Neutrophil; cell migration; inhibitor): 430 nM
COc1cc(OC)c(/C=C/S(=O)(=O)Nc2ccc(OC)c(N)c2)c(OC)c1  IC50 (RF48; cell growth or viability; trypan blue; 96 h): 4 nM
COc1ccccc1-c1c(C(F)(F)F)oc2cc(OC(=O)C3CC3)ccc2c1=O  IC50 (human Neutrophil; cell migration; inhibitor): 360 nM
COc1cc(Nc2nccc(-c3cnn4nc(OC)ccc34)n2)cc(C(F)(F)F)c1  IC50 (EFO-27; cell growth or viability; ATP luminescence): 790 nM
N#CCCCC1=CC2C=CC=CC1C2C1CCCCC1=O (stereo not shown)  IC50 (U-937; cell growth or viability; flow cytometry): 74 nM
Cl.Oc1cccc2c1[nH]c1c(C3=CC4(O)CC/C=C\CCCCN5CCC3C3(CC6/C=C\CCCCN6C43)C5)nccc12 (single isomer, unassigned; (+))  IC50 (KB; cell growth or viability; neutral red; 48 h): 0.69 µg/mL
NCC(=O)O  IC50 (HFF; cell growth or viability; MTT; 48 h): 252000 nM
Cc1cc(=O)oc2ccc(-c3cc(-c4cccs4)nc(N)n3)c(O)c12  IC50 (KB; cell growth or viability; MTT; 72 h): > 128 µg/mL
O=C1CCCCC1C1C2C=CC=CC1C(C1CC1)=C2 (stereo not shown)  IC50 (U-937; cell growth or viability; flow cytometry): 41 nM
Cc1cc(=O)oc2ccc(-c3cc(-c4ccccc4)nc(N)n3)c(O)c12  IC50 (KB; cell growth or viability; MTT; 72 h): > 128 µg/mL
COc1ccc(C=CC(=O)c2cccc([N+](=O)[O-])c2)cc1OC  IC50 (J774; cell growth or viability; MTT; 24 h): 25 µg/mL
